In ChEMBL document CHEMBL1139477, “Synthesis and evaluation of estrogen receptor ligands with bridged oxabicyclic cores containing a diarylethylene motif: estrogen antagonists of unusual structure” (J Med Chem, 2005):
Calls of active or inactive are those of the source. The rule behind the calls is not given here.

How the values were obtained:
[1] = target: Estrogen receptor beta (Homo sapiens) (UniProt Q92731); experiment: Displacement of [3H]estradiol from human ERbeta relative to estradiol
[2] = target: Estrogen receptor (Homo sapiens) (UniProt Q92731+P03372); experiment: Ratio of RBA for human estrogen receptor alpha to RBA for human estrogen receptor beta; format: protein assay
[3] = target: T1, Estrogen receptor (Homo sapiens) (UniProt P03372); experiment: Displacement of [3H]estradiol from human ERalpha relative to estradiol
T1 sequence (whole entry): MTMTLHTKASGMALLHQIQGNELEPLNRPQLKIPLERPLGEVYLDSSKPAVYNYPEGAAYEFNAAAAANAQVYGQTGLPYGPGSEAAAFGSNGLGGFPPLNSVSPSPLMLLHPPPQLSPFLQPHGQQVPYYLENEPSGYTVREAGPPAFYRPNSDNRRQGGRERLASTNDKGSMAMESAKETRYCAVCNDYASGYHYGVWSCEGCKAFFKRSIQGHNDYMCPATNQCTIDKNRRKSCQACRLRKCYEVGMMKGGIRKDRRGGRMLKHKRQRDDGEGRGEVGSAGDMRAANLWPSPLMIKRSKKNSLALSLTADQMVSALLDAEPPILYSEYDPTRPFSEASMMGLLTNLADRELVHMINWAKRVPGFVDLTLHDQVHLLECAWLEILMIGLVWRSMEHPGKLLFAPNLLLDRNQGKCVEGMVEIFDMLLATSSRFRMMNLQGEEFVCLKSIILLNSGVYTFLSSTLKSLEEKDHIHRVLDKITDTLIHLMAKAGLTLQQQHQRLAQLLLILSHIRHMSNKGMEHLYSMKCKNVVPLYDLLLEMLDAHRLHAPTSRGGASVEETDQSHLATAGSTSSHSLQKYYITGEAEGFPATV

[4] = target: T1, Estrogen receptor (Homo sapiens); experiment: Activity at ERalpha in human HEC1 cells assessed as antagonism of estradiol-activated transcription activation relative to estradiol; format: functional, cell-based; conditions: HEC-1
Procedure, shortened: (§1)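 HEC-1 cells kept in phenol red MEM with 5% calf serum plus 5% fetal calf serum, then plated in phenol red-free Improved MEM with 5% charcoal dextran-treated calf serum. Lipofectin transfection for 5 h at 37 °C with full-length human ERα or ERβ vector, 2ERE-pS2-Luc and pCMV β-galactosidase control. Ligand, 10^-8 to 10^-5 M, given with 1 nM estradiol for 24 h. Luciferase read, as percent of 10^-9 M estradiol alone. Two or more experiments.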

[5] = target: Estrogen receptor beta (Homo sapiens) (UniProt Q92731); experiment: Activity at ERbeta in human HEC1 cells assessed as antagonism of estradiol-activated transcription activation relative to estradiol; format: functional, cell-based; conditions: HEC-1; procedure, shortened: as §1

Estrogen receptor beta (Homo sapiens), sequence (Q92731 whole entry): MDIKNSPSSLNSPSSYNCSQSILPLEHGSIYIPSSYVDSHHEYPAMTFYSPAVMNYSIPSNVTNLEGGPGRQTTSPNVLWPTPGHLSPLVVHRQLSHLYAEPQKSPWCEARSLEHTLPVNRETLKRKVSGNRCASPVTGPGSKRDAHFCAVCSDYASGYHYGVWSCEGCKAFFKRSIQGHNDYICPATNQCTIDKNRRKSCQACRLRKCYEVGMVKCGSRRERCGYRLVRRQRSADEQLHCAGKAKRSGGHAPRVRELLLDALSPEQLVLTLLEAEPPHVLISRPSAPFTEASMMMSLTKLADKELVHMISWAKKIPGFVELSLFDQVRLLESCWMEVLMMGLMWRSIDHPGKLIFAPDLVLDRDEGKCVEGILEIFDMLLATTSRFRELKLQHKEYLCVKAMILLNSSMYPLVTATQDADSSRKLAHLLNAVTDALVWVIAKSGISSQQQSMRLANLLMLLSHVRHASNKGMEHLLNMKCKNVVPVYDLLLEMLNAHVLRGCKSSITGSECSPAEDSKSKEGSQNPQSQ
Estrogen receptor (Homo sapiens) (UniProt Q92731+P03372), sequence (Q92731 whole entry, looked up, one chain of several): as the sequence (Q92731 whole entry) above

SMILES | RBA [1] [%] | Ratio [2] | RBA [3] [%] | Activity [4] | Activity [5]
COc1ccc(C2=C(c3ccc(O)cc3)C3CC(S(=O)(=O)c4ccccc4)C2O3)cc1 (configuration not stated) | 0.066 | 1 | 0.068 | – | –
O=C1C2C3OC(C(c4ccc(O)cc4)=C3c3ccc(O)cc3)C2C(=O)N1c1ccccc1 (configuration not stated) | 0.017 | 0.77 | 0.013 | – | –
COC(=O)C1=C(c2ccccc2)C2OC1C(c1ccccc1)=C2c1ccccc1 (configuration not stated) | 0.024 | 0.29 | 0.007 | – | –
O=S(=O)(Oc1ccccc1)[C@H]1CC2OC1C(c1ccc(O)cc1)=C2c1ccc(O)cc1 (stereo in doubt; endo) | – | – | 4.1 | – | –
O=S(=O)(Oc1ccc(O)cc1)[C@H]1CC2OC1C(c1ccccc1)=C2c1ccccc1 (stereo in doubt; endo) | 0.029 | 0.86 | 0.025 | – | –
CCOC(=O)C1C2OC(C(c3ccc(O)cc3)=C2c2ccc(O)cc2)C1C(=O)OCC (configuration not stated) | 0.036 | 0.58 | 0.021 | – | –
O=S(=O)(c1ccccc1)C1CC2OC1C(c1ccccc1)=C2c1ccccc1 (configuration not stated) | 0.013 | 0.62 | 0.008 | – | –
COC(=O)C1=C(C(=O)OC)C2OC1C(c1ccc(O)cc1)=C2c1ccc(O)cc1 | 0.006 | 1.5 | 0.009 | – | –
O=S(=O)(Oc1ccc(O)cc1)C1CC2OC1C(c1ccc(O)cc1)=C2c1ccc(O)cc1 (configuration not stated) | 0.16 | 14 | 2.2 | – | –
O=C1OC(=O)C2C3OC(C(c4ccccc4)=C3c3ccccc3)C12 (configuration not stated) | 0.02 | 0.7 | 0.014 | – | –
COc1ccc(OS(=O)(=O)C2CC3OC2C(c2ccc(O)cc2)=C3c2ccc(O)cc2)cc1 (configuration not stated) | 0.1 | 3.3 | 0.32 | – | –
COC(=O)C1=C(c2ccc(O)cc2)C2OC1C(c1ccccc1)=C2c1ccccc1 (configuration not stated) | 0.031 | 0.39 | 0.012 | – | –
O=S(=O)(c1ccccc1)C1CC2OC1C(c1cccc(O)c1)=C2c1ccc(O)cc1 (configuration not stated) | 0.037 | 1.9 | 0.069 | – | –
COc1ccc(C2=C(c3ccc(O)cc3)C3CC(S(=O)(=O)Oc4ccccc4)C2O3)cc1 (configuration not stated) | 0.11 | 8.9 | 0.98 | – | –
O=S(=O)(Oc1ccccc1)[C@H]1CC2OC1C(c1ccc(O)cc1)=C2c1ccc(O)cc1 (stereo in doubt; exo) | – | – | – | Active | Active
CCS(=O)(=O)C1CC2OC1C(c1ccc(O)cc1)=C2c1ccc(O)cc1 (configuration not stated) | 0.077 | 1.3 | 0.1 | – | –
CN1C(=O)C2C3OC(C(c4ccc(O)cc4)=C3c3ccc(O)cc3)C2C1=O (configuration not stated) | 0.025 | 0.8 | 0.02 | – | –
O=S(=O)(Oc1ccccc1)C1CC2OC1C(c1cccc(O)c1)=C2c1ccc(O)cc1 (configuration not stated) | 0.21 | 4.3 | 0.9 | – | –
O=S(=O)(Oc1ccccc1)C1CC2OC1C(c1ccccc1)=C2c1ccccc1 (configuration not stated) | 0.12 | 0.57 | 0.068 | – | –
O=S(=O)(c1ccccc1)C1CC2OC1C(c1ccc(O)cc1)=C2c1ccc(O)cc1 (configuration not stated) | 0.059 | 11 | 0.64 | Active | Active
O=S(=O)(Oc1ccc(O)cc1)[C@H]1CC2OC1C(c1ccccc1)=C2c1ccccc1 (stereo in doubt; exo) | 0.027 | 0.82 | 0.022 | – | –
